CSC inhib: blocks cancer stem cells; cancer stem cell-like cells viability, luminescence; inhibition, % at 7.5 µM; actives 1.1% (n = 300,000); AID 2717; in the data active = inhibition above about 75%; tested in HMLE shEcad cells
Mdm2 MdmX PPI: human Mdm2/MdmX binding inhibition; AID 485346; O15151+Q00987; actives 3% (n = 330,000); inhibition, % at 8 µM; SaOS-2 split-luciferase Mdm2/MdmX complementation, luminescence;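 active = inhibition of at least 50% at 8 µM in the primary screen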
Target sequence (O15151 whole entry, looked up): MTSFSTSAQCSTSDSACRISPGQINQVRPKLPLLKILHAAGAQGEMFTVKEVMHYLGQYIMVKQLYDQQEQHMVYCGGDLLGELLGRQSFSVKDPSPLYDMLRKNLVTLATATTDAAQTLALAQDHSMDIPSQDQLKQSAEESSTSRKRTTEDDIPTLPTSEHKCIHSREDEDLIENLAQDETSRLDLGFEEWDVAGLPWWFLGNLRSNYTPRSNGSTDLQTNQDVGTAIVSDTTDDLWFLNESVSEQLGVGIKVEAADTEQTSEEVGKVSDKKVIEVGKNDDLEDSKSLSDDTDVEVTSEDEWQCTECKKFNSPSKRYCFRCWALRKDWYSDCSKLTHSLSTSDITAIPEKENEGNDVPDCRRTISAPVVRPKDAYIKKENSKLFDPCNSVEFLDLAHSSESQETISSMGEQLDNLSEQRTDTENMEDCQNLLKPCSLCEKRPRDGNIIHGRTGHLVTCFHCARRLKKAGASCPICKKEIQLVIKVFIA
Target sequence (Q00987 whole entry, looked up): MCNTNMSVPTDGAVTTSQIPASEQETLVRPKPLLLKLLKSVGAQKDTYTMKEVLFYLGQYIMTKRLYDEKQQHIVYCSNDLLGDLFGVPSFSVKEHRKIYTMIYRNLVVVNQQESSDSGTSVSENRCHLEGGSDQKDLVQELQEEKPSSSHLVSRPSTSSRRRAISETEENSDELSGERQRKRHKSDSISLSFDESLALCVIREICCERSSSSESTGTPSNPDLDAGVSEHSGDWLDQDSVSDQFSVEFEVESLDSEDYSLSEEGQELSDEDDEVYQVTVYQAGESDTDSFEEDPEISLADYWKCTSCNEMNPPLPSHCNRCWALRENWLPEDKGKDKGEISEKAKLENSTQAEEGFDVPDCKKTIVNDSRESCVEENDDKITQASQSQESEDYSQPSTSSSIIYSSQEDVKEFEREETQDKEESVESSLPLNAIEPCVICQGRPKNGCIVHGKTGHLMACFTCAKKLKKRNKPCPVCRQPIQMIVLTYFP
SKKanGAS inh: inhibitors of SKKanGAS S. pyogenes growth in kanamycin (SK-promoter or general growth effect). inhibition, % at 7.5 µM. AID 1662. BacTiter-Glo, 6 h. actives 1.3% (n = 300,000);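 active = mean replicate score, as percent of positive control median, at least 50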;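 also: strain carries kanamycin resistance gene driven by streptokinase promoter and grows in 40 µg/ml kanamycin; loss of luminescence reflects streptokinase promoter inhibition or plain growth inhibition; 0% = median of DMSO wells and 100% = positive control at its reference dose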
T cruzi repl: blocks replication of Trypanosoma cruzi | inhibition, % (no concentration beside the values) | actives 1.4% (n = 300,000) | T. cruzi beta-gal in NIH3T3, luminescence, 90 h;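 active = mean inhibition across valid replicates above about 55%, limit read from the data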;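 also: signal also drops with host cell toxicity which is not excluded here; 0% = plate median of DMSO wells and 100% = zero luminescence signal; higher percent means less beta-gal luminescence so fewer parasites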
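Material: NIH/3T3 host cells with β-galactosidase reporter T. cruzi; Input: 5,000 host fibroblasts per well; Medium: DMEM, 2% fetal bovine serum; Compound: 50 nL DMSO compound solution per well; Schedule: 3 h host attachment, then at least 90 h co-culture; Detection: luminescent β-galactosidase signal after 60 min lysis.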
aSyn UTR inh: MLPCN primary screen, SNCA 5' untranslated region. alpha-synuclein 5'UTR reporter, inhibitor activity. inhibition, % (tested at 7.5 µM). actives 0.82% (n = 300,000). AID 1813; in the data active = inhibition above about 60%;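 also: H4 neuroglioblastoma cells stably carrying SNCA 5'UTR luciferase fusion; 0% = DMSO wells and 100% = positive control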
Mdm2 MdmX conf: human Mdm2/MdmX binding inhibition, confirmed; shares compounds with Mdm2 MdmX PPI; luminescent assay; inhibition, % at 8 µM; actives 55% (n = 10,000); AID 489028; in the data active = inhibition above about 40%
FLuc counter: counter-screen for Mdm2/MdmX inhibitors: full-length luciferase; SaOS-2 full-length luciferase counterscreen, luminescence; actives 77% (n = 6,200); inhibition, % at 8 µM; AID 504607; shares compounds with Mdm2 MdmX PPI;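 active = mean inhibition at 8 µM reaching about 37%, which flags the compound as non-specific, limit read from the data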;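 also: p53-null SaOS-2 cells with luciferase driven by a doxycycline-inducible promoter; compound on cells about two nights before reading with doxycycline added after day one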
Numbers without * were called inactive; ? = inconclusive; . = no result shown. Hits are enriched below; roughly 5.4% of the tested compounds scored in any of these assays.

SMILES	CSC inhib	Mdm2 MdmX PPI	SKKanGAS inh	T cruzi repl	aSyn UTR inh	Mdm2 MdmX conf	FLuc counter
C[n+]1c2n(c3ccccc31)N=C(c1ccccc1)CS2	-12	14	0	26	-48	.	.
COc1ccc(-c2sc3ccc(N4CCOCC4)cc3c2C#CC2(O)CCCCC2)cc1	106*	76*	.	.	.	10	.
Clc1cccc(CSc2nnc(-c3cccnc3)n2Cc2ccco2)c1	-21	-15	5	1	7	.	.
COC(=O)c1cccc(NC(=O)C(C)(C)C)c1	-11	5	4	-13	12	.	.
COc1cc(CNCCc2c[nH]c3ccccc23)cc(Cl)c1OCC(N)=O	2	9	0	-6	4	.	.
NS(=O)(=O)c1ccc(CCNC(c2ccccc2)c2ccccc2)cc1	.	-6	1	13	15	.	.
COc1cc(C(=O)Nc2nc(-c3ccc(Cl)cc3)c(C)s2)ccc1OCC(=O)Nc1ccc(F)cc1	56	78*	7	34	11	66*	71*
CCN(CC)CCNc1ncnc2c1sc1nc(N3CCOCC3)c3c(c12)CC(C)(C)SC3	?	63*	-2	40	18	40	54*
Cc1nn(-c2ccccc2)c(Cl)c1CN(C(=O)CCl)c1cccc2ccccc12	43	99*	3	21	-7	99*	53*
CCOC(=O)c1c(C)oc2c1cc(O)c1ccccc12	-8	-199	3	-11	-104	.	.
CN1CCN(Cc2cccc(Oc3ccccc3)c2)CC1	25	-11	8	49	47	.	.
Oc1ccc(Cl)cc1C(C#Cc1ccccc1)N1CCOCC1 (stereo unspecified)	.	19	32	13	-10	.	.
COC(=O)c1c(C(=O)OC)c(-c2ccc(OC)cc2)n2c1CS(=O)(=O)C2	1	23	0	0	26	.	.
Cc1ccccc1-c1cc(C(=O)Nc2nc3c(s2)CCCC3)c2ccccc2n1	6	62*	16	?	-4	48*	35
CC(=O)c1sc(NC(=O)C2CCN(c3ncnc4sc(C)c(C)c34)CC2)nc1-c1ccccc1	7	10	20	10	1	.	.
Cc1cc(-n2c(C)cc(C(=O)CCl)c2C)no1	-6	79*	-7	79*	119*	67*	87*
Cc1cnc(NC(=O)COc2cccc3c2OC(C)(C)C3)s1	-8	77*	1	0	-13	68*	42*
O=C(Cn1cnc2c(nnn2Cc2ccc(F)cc2)c1=O)Nc1cccc(F)c1	-3	2	-30	-29	-3	.	.
COc1ccccc1N1CCN(C(=O)c2ccc(Cl)c(S(=O)(=O)N3CCOCC3)c2)CC1	-8	-17	-6	10	13	.	.
O=C(O)c1ccc(S(=O)(=O)/N=C2\C=C(Nc3ccccc3F)C(=O)c3ccccc32)cc1	104*	72*	88*	28	-45	65*	5
COc1cc(-c2nc3cnccn3c2Nc2ccccc2)ccc1O	4	57*	0	5	24	38	94*
CC1(C)CN(C(Cc2ccccc2)C(N)=O)C1=O (stereo unspecified)	-3	26	5	1	-18	.	.
O=C(Cc1c(F)cccc1Cl)NNC(=O)c1ccccc1Cl	-16	20	.	.	.	.	.
Cc1ccccc1NC1=C/C(=N\S(=O)(=O)c2ccc(C(=O)O)cc2)c2ccccc2C1=O	.	85*	95*	42	-69	22	.
CCc1c(-c2ccccc2)nc2sc3c(c2c1N)CCCC3	7	72*	15	55*	-113	-19	.
COc1cc(/C=N/NC(=O)CCC(=O)NC2CCCCC2)ccc1C	-12	10	-4	3	2	.	.
CCOc1cc(C(=O)N2CCC(CC3CC(c4ccc(Cl)cc4)=NO3)(C(=O)NCC3CCCCC3)CC2)cc(OCC)c1OCC (stereo unspecified)	9	8	22	27	14	.	.
NC(=O)C1CCCN(C(=O)c2cccc(NC(=O)c3cccs3)c2)C1 (stereo unspecified)	.	-4	.	.	.	.	.

Source: PubChem
